Blank lines part the entries; values can stand above or below the compound they belong to. The source made the active and inactive calls. The rule behind the calls is not given here.
Key:
[1] = system: Rattus norvegicus; assay: Percentage of fall in systolic blood pressure (SBP) at the following hours after dosing at 75 mg/kg (po) at 7.5 hr in spontaneously hypertensive rats(SHR); format: functional, Artery
Summary of the method: (§1)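 Male spontaneously hypertensive rats (Wistar-Kyoto strain), unanesthetized, dosed orally; systolic pressure measured by indirect tail cuff. Before each reading, rats warmed at 35-37 °C for 15-20 min to dilate the caudal artery. Five rats per treatment group; result is percentage fall in systolic pressure versus untreated control. Significance tested against control.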

[2] = system: Rattus norvegicus; assay: Percentage of fall in systolic blood pressure (SBP) at the following hours after dosing at 75 mg/kg (po) at 24 hr in spontaneously hypertensive rats(SHR); format: functional, Artery; summary of the method: as §1
[3] = system: Rattus norvegicus; assay: Percentage of fall in systolic blood pressure (SBP) at the following hours after dosing at 75 mg/kg (po) at 2 hr in spontaneously hypertensive rats(SHR); format: functional, Artery; summary of the method: as §1
[4] = system: Rattus norvegicus; assay: Percentage of fall in systolic blood pressure (SBP) at the following hours after dosing at 75 mg/kg (po) at 5 hr in spontaneously hypertensive rats(SHR); format: functional, Artery; summary of the method: as §1
[5] = system: Rattus norvegicus; assay: […] systolic blood pressure (SBP) for compound-treated group relative to the value for untreated control at 75 mg/kg dose (po) in spontaneously hypertensive rats(SHR); format: functional, Artery; summary of the method: as §1
[6] = system: Rattus norvegicus; assay: Evaluated for the percentage inhibition of the depressor response of isoproterenol (0.25 mg/kg, iv) in spontaneously hypertensive rats at 150 mg/kg peroral dose;NI means no inhibition at 10 mg/kg, iv
[7] = system: Rattus norvegicus; assay: Percentage of fall in systolic blood pressure (SBP) at the following hours after dosing at 75 mg/kg (po) at 2 hr in spontaneously hypertensive rats(SHR); NS means not significant; format: functional, organism-based; parameters: dose 75 mg/kg; conditions: Artery; summary of the method: as §1
[8] = system: Rattus norvegicus; assay: Evaluated for the percentage inhibition of the depressor response of isoproterenol (0.25 mg/kg, iv) in spontaneously hypertensive rats at 150 mg/kg peroral dose; NI means no inhibition at 10 mg/kg, iv
[9] = system: Rattus norvegicus; assay: Percentage of fall in systolic blood pressure (SBP) at the following hours after dosing at 75 mg/kg (po) at 2 hr in spontaneously hypertensive rats(SHR):NS means not significant; format: functional, organism-based; parameters: dose 75 mg/kg; conditions: Artery; summary of the method: as §1
[10] = system: Rattus norvegicus; assay: […] systolic blood pressure (SBP) for compound-treated group relative to the value for untreated control at 8 mg/kg dose (po) in spontaneously hypertensive rats(SHR); format: functional, Artery; summary of the method: as §1
[11] = system: Rattus norvegicus; assay: Evaluated for the percentage inhibition of the depressor response of isoproterenol (0.25 mg/kg, iv) in spontaneously hypertensive rats at 150 mg/kg perorally; NI means no inhibition at 10 mg/kg, iv; format: functional, organism-based
Summary of the method: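 Male SHR, three per group, dosed orally 150 mg/kg as suspension in 4% Clearjel. At 4 h, anesthetized with sodium pentobarbital (45 mg/kg, ip); femoral artery and vein cannulated; arterial pressure monitored continuously. Isoproterenol given iv in 0.1 mL saline; depressor response compared with Clearjel vehicle-treated rats as percentage inhibition.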

[12] = system: Rattus norvegicus; assay: Percentage of fall in systolic blood pressure (SBP) after dosing at 8 mg/kg (po) at 2 hr in spontaneously hypertensive rats(SHR). NS means not significant; format: functional, organism-based; parameters: dose 8 mg/kg; conditions: Artery; summary of the method: as §1
[13] = target: T1, Adrenergic receptor beta (Rattus norvegicus, UniProt P18090+P10608+P26255); assay: Evaluated for beta-receptor affinity determined in rat brain membrane fraction with [3H]- dihydroalprenolol; format: cell membranes
[14] = system: Rattus norvegicus; assay: Percentage of fall in systolic blood pressure (SBP) after dosing at 8 mg/kg at 24 hr in spontaneously hypertensive rats(SHR). NS means not significant; format: functional, organism-based; parameters: dose 8 mg/kg; conditions: Artery; summary of the method: as §1
[15] = system: Rattus norvegicus; assay: Percentage of fall in systolic blood pressure (SBP) after dosing at 8 mg/kg (po) at 7.5 hr in spontaneously hypertensive rats(SHR); format: functional, Artery; summary of the method: as §1
[16] = system: Rattus norvegicus; assay: […] systolic blood pressure (SBP) for compound-treated group relative to the value for untreated control at 17 mg/kg dose (po) in spontaneously hypertensive rats(SHR); format: functional, Artery; summary of the method: as §1
[17] = system: Rattus norvegicus; assay: Percentage of fall in systolic blood pressure (SBP) after dosing at 17 mg/kg (po) at 7.5 hr in spontaneously hypertensive rats(SHR); format: functional, Artery; summary of the method: as §1
[18] = system: Rattus norvegicus; assay: Percentage of fall in systolic blood pressure (SBP) at the following hours after dosing at 8 mg/kg (po) at 5 hr in spontaneously hypertensive rats(SHR); format: functional, Artery; summary of the method: as §1
[19] = system: Rattus norvegicus; assay: Percentage of fall in systolic blood pressure (SBP) after dosing at 17 mg/kg (po) at 24 hr in spontaneously hypertensive rats(SHR); format: functional, Artery; summary of the method: as §1
[20] = system: Rattus norvegicus; assay: Percentage of fall in systolic blood pressure (SBP) after dosing at 17 mg/kg (po) at 5 hr in spontaneously hypertensive rats(SHR); format: functional, Artery; summary of the method: as §1
[21] = system: Rattus norvegicus; assay: Percentage of fall in systolic blood pressure (SBP) after dosing at 17 mg/kg (po) at 2 hr in spontaneously hypertensive rats(SHR). NS means not significant; format: functional, organism-based; parameters: dose 17 mg/kg; conditions: Artery; summary of the method: as §1
[22] = system: Rattus norvegicus; assay: Percentage of fall in systolic blood pressure (SBP) at the following hours after dosing at 8 mg/kg (po) at 2 hr in spontaneously hypertensive rats(SHR); format: functional, Artery; summary of the method: as §1
[23] = system: Rattus norvegicus; assay: Percentage of fall in systolic blood pressure (SBP) at the following hours after dosing at 8 mg/kg (po) at 24 hr in spontaneously hypertensive rats(SHR);NS means not significant; format: functional, organism-based; parameters: dose 8 mg/kg; conditions: Artery; summary of the method: as §1
[24] = system: Rattus norvegicus; assay: Percentage of fall in systolic blood pressure (SBP) at the following hours after dosing at 17 mg/kg (po) at 7.5 hr in spontaneously hypertensive rats(SHR); format: functional, Artery; summary of the method: as §1
[25] = system: Rattus norvegicus; assay: Percentage of fall in systolic blood pressure (SBP) at the following hours after dosing at 8 mg/kg (po) at 7.5 hr in spontaneously hypertensive rats(SHR); format: functional, Artery; summary of the method: as §1
[26] = system: Rattus norvegicus; assay: Percentage of fall in systolic blood pressure (SBP) at the following hours after dosing at 17 mg/kg (po) at 24 hr in spontaneously hypertensive rats(SHR);NS means not significant; format: functional, organism-based; parameters: dose 17 mg/kg; conditions: Artery; summary of the method: as §1
[27] = system: Rattus norvegicus; assay: Percentage of fall in systolic blood pressure (SBP) at the following hours after dosing at 17 mg/kg (po) at 2 hr in spontaneously hypertensive rats(SHR); format: functional, Artery; summary of the method: as §1
[28] = system: Rattus norvegicus; assay: Percentage of fall in systolic blood pressure (SBP) at the following hours after dosing at 17 mg/kg (po) at 5 hr in spontaneously hypertensive rats(SHR); format: functional, Artery; summary of the method: as §1
[29] = target: T1, Adrenergic receptor beta; assay: Evaluated for beta-receptor affinity, determined in rat brain membrane fraction with [3H]- dihydroalprenolol; format: cell membranes
Summary of the method: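 Rat brain with cerebellum removed, homogenized in ice-cold 50 mM Tris-HCl pH 8.0 and spun at 50000g for 15 min, pellet washed once more the same way. Binding used 0.4-0.6 mg protein, 1 nM [3H]dihydroalprenolol, 50 mM Tris pH 8.0, and 5-10 competitor concentrations. IC50 read visually from a semilog plot; Ki from Cheng-Prusoff with KD approximately 1 nM.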

[30] = system: Rattus norvegicus; assay: Percentage of fall in systolic blood pressure (SBP) at the following hours after dosing at 8 mg/kg (po) at 5 hr in spontaneously hypertensive rats(SHR);NS means not significant; format: functional, organism-based; parameters: dose 8 mg/kg; conditions: Artery; summary of the method: as §1
[31] = system: Rattus norvegicus; assay: Percentage of fall in systolic blood pressure (SBP) at the following hours after dosing at 75 mg/kg (po) at 7.5 hr in spontaneously hypertensive rats(SHR); NS means not significant; format: functional, organism-based; parameters: dose 75 mg/kg; conditions: Artery; summary of the method: as §1
[32] = system: Rattus norvegicus; assay: Percentage of fall in systolic blood pressure (SBP) at the following hours after dosing at 75 mg/kg (po) at 24 hr in spontaneously hypertensive rats(SHR); NS means not significant; format: functional, organism-based; parameters: dose 75 mg/kg; conditions: Artery; summary of the method: as §1
[33] = organism: Rattus norvegicus; assay: animal or person; conditions: iv, read-out: Inhibition
[34] = system: Rattus norvegicus; assay: Percentage of fall in systolic blood pressure (SBP) at the following hours after dosing at 75 mg/kg (po) at 5 hr in spontaneously hypertensive rats(SHR); NS means not significant; format: functional, organism-based; parameters: dose 75 mg/kg; conditions: Artery; summary of the method: as §1

Compound: Cl.O=c1c(-c2ccccc2)c(-c2ccccc2)oc2cc(OCC(O)CNC3CCCC3)ccc12 (configuration not stated)
Decrease in SBP [1]: 23% | Decrease in SBP [2]: 18% | Decrease in SBP [3]: 10% | Decrease in SBP [4]: 23% | SBP [5]: 200 mmHg | inhibition [6]: inactive

Compound: O=c1c(-c2ccccc2)c(-c2ccccc2)oc2cc(OCC(O)CNC3CCCCC3)ccc12 (configuration not stated)
Decrease in SBP [1]: 13% | Decrease in SBP [2]: 16% | Decrease in SBP [4]: 10% | Decrease in SBP [7]: inactive | SBP [5]: 216 mmHg

Compound: C=CCNCC(O)COc1ccc2c(=O)c(-c3ccccc3)c(-c3ccccc3)oc2c1 (configuration not stated)
Decrease in SBP [1]: 11% | inhibition [8]: inactive | Decrease in SBP [2]: 9% | Decrease in SBP [4]: 10% | Decrease in SBP [9]: inactive | SBP [5]: 197 mmHg

Ki [13]: > 0.00005 M
Compound: CC(C)NCC(O)COc1ccc2c(=O)c(-c3ccccc3)c(-c3ccccc3)oc2c1.Cl (configuration not stated)
SBP [10]: 198 mmHg | inhibition [11]: inactive | Decrease in SBP [12]: inactive | Decrease in SBP [14]: inactive | Decrease in SBP [15]: 8% | SBP [16]: 195 mmHg | Decrease in SBP [17]: 20% | Decrease in SBP [18]: 10% | Decrease in SBP [19]: 11% | Decrease in SBP [20]: 14% | Decrease in SBP [21]: inactive

Ki [29]: > 0.00005 M
Compound: O=c1c(-c2ccccc2)c(-c2ccccc2)oc2cc(OCC(O)CNC3CC3)ccc12 (configuration not stated)
SBP [10]: 188 mmHg | Decrease in SBP [22]: 7% | inhibition [11]: inactive | Decrease in SBP [23]: inactive | Decrease in SBP [24]: 18% | Decrease in SBP [25]: 10% | Decrease in SBP [26]: inactive | SBP [16]: 193 mmHg | Decrease in SBP [27]: 10% | Decrease in SBP [28]: 23% | Decrease in SBP [30]: inactive

Compound: CC(C)NCC(O)COc1cccc2ccccc12 (configuration not stated) [PROPRANOLOL]
Decrease in SBP [31]: inactive | Decrease in SBP [32]: inactive | inhibition in vivo at 10 mg/kg [33]: 100% | Decrease in SBP [7]: inactive | Decrease in SBP [34]: inactive | SBP [5]: 212 mmHg

Compound: CCCCCCNCC(O)COc1ccc2c(=O)c(-c3ccccc3)c(-c3ccccc3)oc2c1.Cl (configuration not stated)
Decrease in SBP [31]: inactive | Decrease in SBP [32]: inactive | Decrease in SBP [7]: inactive | Decrease in SBP [34]: inactive | SBP [5]: 200 mmHg
